Results from ChEMBL document CHEMBL5653606 (J Pharmacol Exp Ther, 2011).
Active and inactive are the calls of the source.

Columns and labels:
[1] = molecular target: T1, Fatty-acid amide hydrolase 1 (Rattus norvegicus, UniProt P97612); test: Inhibition of rat FAAH assessed as kinact/Ki ratio incubated for 30 min in presence of glutamate dehydrogenase by 384-well format microplate reader assay
T1 sequence (P97612 whole entry): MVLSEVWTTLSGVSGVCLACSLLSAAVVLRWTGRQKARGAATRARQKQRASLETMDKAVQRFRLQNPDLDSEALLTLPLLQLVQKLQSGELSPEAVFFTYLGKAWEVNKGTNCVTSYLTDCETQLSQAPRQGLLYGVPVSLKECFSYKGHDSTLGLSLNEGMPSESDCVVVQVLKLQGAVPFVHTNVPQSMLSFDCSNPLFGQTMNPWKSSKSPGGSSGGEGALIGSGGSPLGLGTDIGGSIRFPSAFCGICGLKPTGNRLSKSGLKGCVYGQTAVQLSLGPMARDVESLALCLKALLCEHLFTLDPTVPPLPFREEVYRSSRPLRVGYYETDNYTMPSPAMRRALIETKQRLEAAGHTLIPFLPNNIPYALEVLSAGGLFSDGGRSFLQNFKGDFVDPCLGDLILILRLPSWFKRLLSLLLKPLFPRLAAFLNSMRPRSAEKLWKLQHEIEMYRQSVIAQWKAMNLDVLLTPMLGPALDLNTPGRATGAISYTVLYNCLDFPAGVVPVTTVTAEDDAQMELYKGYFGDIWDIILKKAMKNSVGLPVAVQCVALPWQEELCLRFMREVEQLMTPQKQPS

[2] = molecular target: T2, Fatty-acid amide hydrolase 1 (Homo sapiens) (UniProt O00519); test: Inhibition of FAAH in human brain at 100 uM in presence of FP-rhodamine by competitive activity-based protein profiling method; type: tissue-based
T2 sequence (whole entry): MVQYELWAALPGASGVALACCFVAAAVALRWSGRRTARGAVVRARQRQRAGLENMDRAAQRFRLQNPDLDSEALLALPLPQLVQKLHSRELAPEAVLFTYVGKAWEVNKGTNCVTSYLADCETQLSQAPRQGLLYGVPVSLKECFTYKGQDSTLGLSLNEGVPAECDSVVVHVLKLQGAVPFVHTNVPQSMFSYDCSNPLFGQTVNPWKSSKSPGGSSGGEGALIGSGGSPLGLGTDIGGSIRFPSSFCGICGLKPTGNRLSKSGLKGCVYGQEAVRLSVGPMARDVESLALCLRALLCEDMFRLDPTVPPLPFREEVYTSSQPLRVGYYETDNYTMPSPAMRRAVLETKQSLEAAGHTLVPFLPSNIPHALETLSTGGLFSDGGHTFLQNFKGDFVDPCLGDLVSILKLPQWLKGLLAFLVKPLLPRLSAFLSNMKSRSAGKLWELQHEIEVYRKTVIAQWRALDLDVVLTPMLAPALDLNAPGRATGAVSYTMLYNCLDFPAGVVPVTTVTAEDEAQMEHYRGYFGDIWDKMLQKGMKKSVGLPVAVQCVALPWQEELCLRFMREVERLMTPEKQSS
Summary of the method: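 Competitive ABPP on human and mouse brain, liver and heart proteomes (membrane and soluble fractions), exposed to compound at 10 or 100 μM or to DMSO. Serine hydrolases were then labeled with FP-rhodamine. Gels were read by fluorescence scanning, and loss of band labeling (FAAH or other hydrolases by kDa) was judged.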

[3] = molecular target: T3, Fatty-acid amide hydrolase 1 (Rattus norvegicus) (UniProt P97612); test: In vivo inhibition of FAAH in CFA induced Sprague-Dawley rat plasma assessed as elevation of NAE level at 0.1 to 10 mg/kg, po; type: functional, organism-based; conditions: dose 0.1-10 mg/kg
T3 sequence (whole entry): T1 sequence (P97612 whole entry)
Summary of the method: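 Lipid (NAE) levels in rat brain and plasma measured by LC/MS after oral dosing in CFA rats; n = 3 rats/group. Time-course samples taken at 1, 2, 4, 8, 24 h after 1 mg/kg.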

[4] = Tmax in rat at 5 mg/kg, po measured upto 24 hrs by LC/MS analysis; type: ADME, organism-based; conditions: in vivo
Mus musculus [5] = test: Antinociceptive activity in C57BL6/J mouse assessed as increased tail withdrawal latency at 1 to 10 mg/kg, po administered for 4 hrs; type: functional, organism-based; conditions: dose 1-10 mg/kg
Summary of the method: (§1)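 Male C57BL/6J mice, 7 weeks old, n = 8/group, dosed orally at 1 or 10 mg/kg in PEG 300 (4 ml/kg). Tetrad tested 4 h postdose: locomotor activity, tail-immersion thermal nociception, catalepsy (assessed 60 s), body temperature. Means ± S.E.M. versus vehicle.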

Mus musculus [6] = test: In vivo inhibition of rhodamine-azide tagged FAAH expressed in mouse brain at 1 mg/kg, po by CC-ABPP method based in-gel fluorescence scanning analysis; type: functional, organism-based
[7] = molecular target: T3, Fatty-acid amide hydrolase 1 (Rattus norvegicus); test: In vivo inhibition of FAAH in CFA induced Sprague-Dawley rat brain at 0.1 to 10 mg/kg, po relative to control; type: functional, organism-based; conditions: dose 0.1-10 mg/kg
Summary of the method: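 Brain and blood leukocyte membrane fractions from CFA rats after oral dosing. FAAH activity measured with 3H-labeled AEA substrate, quantifying released 3H-ethanolamine; n = 3 rats/group. Time course sampled at 1, 2, 4, 8, 24 h after 1 mg/kg.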

[8] = molecular target: T3, Fatty-acid amide hydrolase 1 (Rattus norvegicus); test: In vivo inhibition of FAAH in CFA induced Sprague-Dawley rat WBC assessed as elevation of AEA level at 0.1 to 10 mg/kg, po using 3H-labeled AEA as substrate; type: functional, organism-based; conditions: dose 0.1-10 mg/kg
Mus musculus [9] = test: Antinociceptive activity in C57BL6/J mouse assessed as thermal tail immersion at 1 to 10 mg/kg, po administered for 4 hrs; type: functional, organism-based; conditions: dose 1-10 mg/kg; summary of the method: as §1
[10] = Plasma concentration in rat at 5 mg/kg, po by LC/MS analysis; type: ADME, organism-based; conditions: in vivo
Rattus norvegicus [11] = test: Antihyperalgesic activity in CFA induced Sprague-Dawley rat assessed as inhibition of mechanical allodynia at 0.003 to 10 mg/kg, po measured for 4 hrs by von frey test; type: functional, organism-based; conditions: dose 0.003-10 mg/kg
Summary of the method: (§2)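 Male Sprague-Dawley rats (200–250 g) given 150 μl CFA (1 mg/ml in mineral oil) intraplantar in the hind paw. Mechanical paw withdrawal thresholds read with Von Frey hairs on day 5 postinjection. Dosed orally as nanocrystalline suspension in 2% polyvinylpyrrolidone/0.15% SDS in water, 10 ml/kg. PWTs taken 4 h postdose for dose-response, or at 1, 2, 4, 8, 24 h for time course.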

Rattus norvegicus [12] = test: Antihyperalgesic activity in CFA induced Sprague-Dawley rat assessed as inhibition of mechanical allodynia at 0.1 mg/kg, po measured for 4 hrs by von frey test; type: functional, organism-based; summary of the method: as §2
Rattus norvegicus [13] = test: Antihyperalgesic activity in CFA induced Sprague-Dawley rat assessed as inhibition of mechanical allodynia at 1 mg/kg, po measured for 1 to 24 hrs by von frey test; type: functional, organism-based; conditions: time 1-24 hrs; summary of the method: as §2
[14] = Ratio of drug concentration in CFA induced Sprague-Dawley rat brain to plasma at 0.1 to 10 mg/kg, po by LC/MS analysis; type: ADME, organism-based; conditions: brain and plasma, dose 0.1-10 mg/kg
Summary of the method: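 Male Sprague-Dawley rats (200–250 g) received 150 μl CFA (1 mg/ml suspension in mineral oil) into the plantar hind paw. On day 5 they were dosed orally at 0.003–10 mg/kg as a nanocrystalline suspension in 2% polyvinylpyrrolidone/0.15% SDS in H₂O at 10 ml/kg. Drug levels were measured in brain tissue and plasma in the dose-response study, where PWTs were read at 4 h post-dose.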

- IC50 [1]: 0.0111 µM
- inhibition [2]: Active
- inhibition [3]: Active
- Tmax [4]: 2 h
- inhibition [7]: 98%
- inhibition [8]: Active
- concentration [10]: 2800 nM
- Kp [14]: 1.3
Compound: O=C(Nc1cccnn1)N1CCC(=Cc2cccc(Oc3ccc(C(F)(F)F)cn3)c2)CC1
- Activity (Mus musculus [5]): Toxic
- inhibition (Mus musculus [6]): Active
- Activity (Mus musculus [9]): Toxic
- Activity (Rattus norvegicus [11]): Active
- Activity (Rattus norvegicus [12]): Active
- Activity (Rattus norvegicus [13]): Active
